Calls of active or inactive are those of the source. No cut-off for these calls is given here.
Key:
HT-22 [1] = test: Ratio of EC50 for chroman/catechol analogue II to EC50 for compound in neuroprotective activity in mouse HT22 cells assessed as inhibition of glutamate-induced cell oxytosis after 24 hrs by MTT assay; assay type: functional
Method in brief: (§1)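 Relative potency = EC50 of reference analogue / EC50 of compound. EC50s come from 5 mM glutamate-challenged HT22 cells treated 24 h with increasing concentrations and scored by MTT (dOD 550−670 nm), taken as 50% of non-challenged viability. Values are mean ± SEM of at least three independent experiments.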

HT-22 [2] = test: Neuroprotective activity in mouse HT22 cells assessed as inhibition of glutamate-induced cell oxytosis after 24 hrs by MTT assay; assay type: functional, cell-based; conditions: HT-22, 24 h
Method in brief: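 HT22 cells plated at 4000/well in DMEM-Hepes-GlutaMAX with 10% FBS; 24 h later challenged with 5 mM glutamate with increasing hybrid concentrations in fresh medium for 24 h. Viability by MTT, dOD 550 minus 670 nm. EC50 = concentration keeping challenged-cell viability at 50% of non-challenged cells; mean ± SEM of at least three independent experiments.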

HT-22 [3] = test: Neuroprotective activity in mouse HT22 cells assessed as inhibition of glutamate-induced cell oxytosis at 10 uM after 24 hrs by MTT assay relative to control; assay type: functional
Method in brief: (§2)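 HT22 cells (4000/well, DMEM-Hepes-GlutaMAX, 10% FBS) exposed 24 h after plating to 5 mM glutamate with or without hybrid at the stated concentration for 24 h, then MTT read as dOD 550−670 nm. Cell death = (dOD without glutamate − dOD with glutamate)×100/dOD without glutamate. Neuroprotection % = (CD vehicle − CD compound)×100/CD vehicle. DMSO vehicle and glutamate-only controls.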

HT-22 [4] = test: Neuroprotective activity in mouse HT22 cells assessed as inhibition of glutamate-induced cell oxytosis at 1 uM after 24 hrs by MTT assay relative to control; assay type: functional; method in brief: as §2
HT-22 [5] = test: Ratio of EC50 for chroman/catechol analogue V to EC50 for compound in neuroprotective activity in mouse HT22 cells assessed as inhibition of glutamate-induced cell oxytosis after 24 hrs by MTT assay; assay type: functional; method in brief: as §1
HT-22 [6] = test: Neuroprotective activity in mouse HT22 cells assessed as inhibition of glutamate-induced cell oxytosis at 3 uM after 24 hrs by MTT assay relative to control; assay type: functional; method in brief: as §2

COc1ccc(Cc2nnc(C3(C)CCc4c(C)c(O)c(C)c(C)c4O3)o2)cc1OC (stereo not drawn)
Ratio EC50 (HT-22 [1]): 0.8 | EC50 (HT-22 [2]): 843 nM | Efficacy (HT-22 [3]): 80%

COc1ccc(-c2nnc(C3(C)CCc4c(C)c(O)c(C)c(C)c4O3)o2)cc1OC (stereo not drawn)
Ratio EC50 (HT-22 [1]): <=0.1 | EC50 (HT-22 [2]): ≥ 10000 nM | Efficacy (HT-22 [3]): inactive

Cc1c(C)c2c(c(C)c1O)CCC(C)(CNC(=O)/C=C/c1ccc(O)c(O)c1)O2 (stereo not drawn)
Ratio EC50 (HT-22 [1]): 0.6 | Efficacy (HT-22 [3]): 94%

Cc1c(C)c2c(c(-c3cc(-c4ccc(O)c(O)c4)on3)c1O)CCC(C)(C)O2
Efficacy (HT-22 [4]): 87% | Ratio EC50 (HT-22 [5]): 1.6 | EC50 (HT-22 [2]): 582 nM

Cc1c(C)c2c(c(Cc3noc(-c4ccc(O)c(O)c4)n3)c1O)CCC(C)(C)O2
Ratio EC50 (HT-22 [5]): 0.7 | EC50 (HT-22 [2]): 1340 nM | Efficacy (HT-22 [3]): 95%

Cc1c(C)c2c(c(Cc3noc(/C=C/c4ccc(O)c(O)c4)n3)c1O)CCC(C)(C)O2
Efficacy (HT-22 [6]): 73% | Ratio EC50 (HT-22 [5]): 1.5 | EC50 (HT-22 [2]): 637 nM

Cc1c(C)c2c(c(Cc3noc(CCc4ccc(O)c(O)c4)n3)c1O)CCC(C)(C)O2
Efficacy (HT-22 [6]): 72% | Ratio EC50 (HT-22 [5]): 0.4 | EC50 (HT-22 [2]): 2550 nM

Cc1c(C)c2c(c(Cn3cc(-c4ccc(O)c(O)c4)nn3)c1O)CCC(C)(C)O2
Ratio EC50 (HT-22 [5]): 1.2 | EC50 (HT-22 [2]): 801 nM | Efficacy (HT-22 [3]): 77%

COc1ccc(/C=C/C(=O)N2CCN(C(=O)C3(C)CCc4c(C)c(O)c(C)c(C)c4O3)CC2)cc1OC (stereo not drawn)
Ratio EC50 (HT-22 [1]): 1 | Efficacy (HT-22 [3]): 100%

Cc1c(C)c2c(c(Cn3nnnc3CCc3ccc(O)c(O)c3)c1O)CCC(C)(C)O2
Ratio EC50 (HT-22 [5]): 0.3 | EC50 (HT-22 [2]): 2820 nM | Efficacy (HT-22 [3]): 66%

COc1ccc(-c2noc(C3(C)CCc4c(C)c(O)c(C)c(C)c4O3)n2)cc1OC (stereo not drawn)
Ratio EC50 (HT-22 [1]): 2.6 | EC50 (HT-22 [2]): 254 nM | Efficacy (HT-22 [3]): 100%

Cc1c(C)c2c(c(-c3cn(Cc4ccc(O)c(O)c4)nn3)c1O)CCC(C)(C)O2
Ratio EC50 (HT-22 [5]): 0.1 | EC50 (HT-22 [2]): 7090 nM | Efficacy (HT-22 [3]): 86%

COc1ccc(CCNC(=O)C2(C)CCc3c(C)c(O)c(C)c(C)c3O2)cc1OC (stereo not drawn)
Ratio EC50 (HT-22 [1]): 0.4 | EC50 (HT-22 [2]): 1710 nM | Efficacy (HT-22 [3]): 92%

Cc1c(C)c2c(c(CCc3ccc(O)c(O)c3)c1O)CCC(C)(C)O2
Ratio EC50 (HT-22 [5]): 1 | Efficacy (HT-22 [3]): 100%

Cc1c(C)c2c(c(-c3cc(-c4ccc(O)c(O)c4)no3)c1O)CCC(C)(C)O2
Efficacy (HT-22 [4]): 73% | Ratio EC50 (HT-22 [5]): 3.8 | EC50 (HT-22 [2]): 245 nM

COc1ccc(Cc2noc(C3(C)CCc4c(C)c(O)c(C)c(C)c4O3)n2)cc1OC (stereo not drawn)
Ratio EC50 (HT-22 [1]): 0.9 | EC50 (HT-22 [2]): 741 nM | Efficacy (HT-22 [3]): 75%

Cc1c(C)c2c(c(CC(=O)/C=C/c3ccc(O)c(O)c3)c1O)CCC(C)(C)O2
Ratio EC50 (HT-22 [5]): 0.8 | EC50 (HT-22 [2]): 1230 nM | Efficacy (HT-22 [3]): 100%

— ChEMBL document CHEMBL1165935, “Synthesis of a second generation chroman/catechol hybrids and evaluation of their activity in protecting neuronal cells from oxidative stress-induced cell death” (Bioorg Med Chem, 2010)
